Measured values: ChEMBL document CHEMBL3124806, “Imidazopyridine-fused [1,3]-diazepinones: synthesis and antiproliferative activity” (Eur J Med Chem, 2014)

Experiments:
[1] = organism: Ovis aries; experiment: Inhibition of sheep brain tubulin polymerization at 100 uM after 40 mins by DAPI staining-based fluorescence assay
Outline: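 Microtubular protein was purified from sheep brain by two assembly/disassembly cycles (37 °C/0 °C) in MES buffer (100 mM MES pH 6.6, 1 mM EGTA, 0.5 mM MgCl₂). Compound in DMSO was added to 10 µM tubulin with 10 µM DAPI and incubated 40 min at RT. GTP (1 mM) was then added, and assembly was followed by DAPI fluorescence at 37 °C.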

[2] = test system: MDA-MB-435; experiment: Cytotoxicity against human MDA-MB-435 cells assessed as cell growth at 10 uM after 48 hrs by MTT assay relative to untreated control; type: functional; conditions: MDA-MB-435, 48 h, read-out: Activity
Outline: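 Melanoma lines grown at 37 °C in humidified 5% CO2: MDA-MB-435 in DMEM/Ham's F12 1:1 with 10% FCS and antibiotics, SK-MEL-2 in RPMI-1640 with 10% FCS. Cells plated 24 h, then exposed 48 h to 100–0.01 µM (dilutions from fresh 100 µM stock in medium). MTT 0.5 mg/mL added for 4 h, crystals dissolved in EtOH/DMSO 1:1, absorbance read at 540 nm. Mean ± SD of three independent experiments.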

Row | Structure (SMILES) | inhibition [1] | growth at 10 µM [2]
1 | C[C@@H]1NC(=O)Nc2nc3ccccn3c2C1=O | 8% | 86%
2 | C[C@@H]1NC(c2ccc([N+](=O)[O-])cc2)=Nc2nc3ccccn3c2C1=O | 30% | 99%
